Measurements published in ChEMBL document CHEMBL1128190, “Inhibition of E-selectin-, ICAM-1-, and VCAM-1-mediated cell adhesion by benzo[b]thiophene-, benzofuran-, indole-, and naphthalene-2-carboxamides: identification of PD 144795 as an antiinflammatory agent” (J Med Chem, 1995).
Each block holds one compound with its values, some of them ahead of it.

Experiments:
[1] = The compound was tested for cell adhesion by measuring the inhibitory concentration against Human umbilical vein endothelial cell (HUVEC) activation, using Na51CrO4 as radioligand at 100 micro M; format: functional
Method in brief: (§1)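 Confluent second-passage HUVEC monolayers were stimulated with TNF-α (200 U/mL) for 4 h with or without compound at 100 μM, then washed. Fresh human neutrophils labelled with Na⁵¹CrO₄ (5 × 10⁵) were added for 30 min at 37 °C. Non-adherent cells were aspirated and adherent cells lysed in NH₄OH; lysates were γ-counted. Results are % inhibition of TNF-stimulated adherence, triplicate. IC50 came from linear regression at 33.3–1.0 μM.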

[2] = Tested for cell adhesion by measuring the inhibitory concentration against Human umbilical vein endothelial cell (HUVEC) activation, using Na51CrO4 as radioligand at 100 uM; format: functional; method in brief: as §1
[3] = The compound was tested for cell adhesion by measuring the inhibitory concentration against Human umbilical vein endothelial cell (HUVEC) activation, using Na51CrO4 as radioligand at 100 uM; format: functional; method in brief: as §1
[4] = The compound was tested for cell adhesion by measuring the inhibitory concentration against Human umbilical vein endothelial cell (HUVEC) activation, using Na51CrO4 as radioligand.; format: functional, cell-based
[5] = The compound was tested for inhibitory activity against vascular cell adhesion molecule (VCAM)-1 mediated cell adhesion in Human aortic endothelial cell culture, by using HAEC surface expression assay at 50 uM; format: functional
Method in brief: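 Human aortic endothelial cells at confluence were incubated with TNF-α (250 U/mL) and compound (0.005% DMSO final) for 18 h, then formalin-fixed. Cells were probed with anti-VCAM-1 mAb (2 h, 37 °C), then biotin anti-mouse IgG+IgM F(ab)₂ (1 h), then [¹²⁵I]streptavidin (15 min, 4 °C). NaOH digests were counted.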

[6] = The compound was tested for inhibitory activity against intercellular adhesion molecule (ICAM)-1 mediated cell adhesion in Human umbilical endothelial cell culture, by using HUVEC surface expression assay.; format: functional, cell-based
Method in brief: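 HUVECs were pretreated with compound for 30 min, then stimulated with TNF-α (140 U/mL final) for 4 h at 37 °C. Unstimulated background was subtracted and results given as % inhibition versus vehicle. IC50 came from linear regression; average of two triplicate assays.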

[7] = The compound was tested for inhibitory activity against E-Selectin mediated cell adhesion in Human umbilical endothelial cell culture, by using HUVEC surface expression assay.; format: functional, cell-based
Method in brief: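 Confluent HUVECs were given compound 30 min before TNF-α (140 U/mL final), then incubated 4 h at 37 °C. Unstimulated background was subtracted and results given as % inhibition versus vehicle. IC50 came from linear regression; average of two assays, each in triplicate.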

[8] = The compound was tested for inhibitory activity against intercellular adhesion molecule (ICAM)-1 mediated cell adhesion in Human aortic endothelial cell culture, by using HAEC surface expression assay at 50 uM; format: functional
Method in brief: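 Confluent human aortic endothelial cells were incubated with TNF-α (250 U/mL) and compound (0.005% DMSO final) for 18 h. Cells were formalin-fixed and probed with anti-ICAM-1 mAb (2 h, 37 °C), then peroxidase anti-mouse IgG (1 h) and colour reagent (15 min). Read-out was OD414.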

[9] = Cell adhesion measured using the inhibitory concentration against Human umbilical vein endothelial cell (HUVEC) activation, with Na51CrO4 as radioligand at 100 uM; format: functional; method in brief: as §1
[10] = The compound was tested for cell adhesion by measuring the inhibitory concentration against Human umbilical vein endothelial cell (HUVEC) activation, using calcein-AM as radioligand at 33 uM; format: functional
[11] = The compound was tested for inhibitory activity against intercellular adhesion molecule (ICAM)-1 mediated cell adhesion in Human aortic endothelial cell culture, by using HAEC surface expression assay at 50 micro M
[12] = The compound was tested for inhibitory activity against vascular cell adhesion molecule (VCAM)-1 mediated cell adhesion in Human aortic endothelial cell culture, by using HAEC surface expression assay at 50 micro M
[13] = The compound was tested for cell adhesion by measuring the inhibitory concentration against Human umbilical vein endothelial cell (HUVEC) activation, using calcein-AM as radioligand; format: functional, cell-based
[14] = cell adhesion assay; measuring the inhibitory concentration against Human umbilical vein endothelial cell (HUVEC) activation, using Na51CrO4 as radioligand at 100 uM; format: functional; settings: in the assay text read “calcein-AM” for “Na51CrO4”
[15] = The compound was tested for cell adhesion by measuring the inhibitory concentration against Human umbilical vein endothelial cell (HUVEC) activation, using calcein-AM as radioligand at 100 uM; format: functional
[16] = Inhibitory activity against Human umbilical vein endothelial cell (HUVEC) activation, using Na51CrO4 as radioligand at 100 uM.; format: functional; method in brief: as §1
[17] = The compound was tested for cell adhesion by measuring the inhibitory concentration against Human umbilical vein endothelial cell (HUVEC) activation, using Na51CrO4 as radioligand at 50 uM; format: functional

SMILES: CCNC(=O)c1sc2ccc(OC)cc2c1OC(C)C
Inhibition [1]: 64%

SMILES: COc1ccc2sc(C(N)=O)c(OC(C)(C)C)c2c1
inhibition at 100 µM [2]: 97%

SMILES: CNC(=O)c1c(OC(C)C)c2cc(OC)ccc2[s+]1[O-] (centres undefined)
inhibition at 100 µM [3]: 43%

IC50 [4]: 10 µM
IC50 [6]: 3.7 µM
IC50 [7]: 9.2 µM
SMILES: COc1ccc2c(c1)c(OC(C)C)c(C(N)=O)n2C
inhibition at 50 µM [5]: 84%
inhibition at 50 µM [8]: 92%

SMILES: COc1ccc2sc(C(=O)Nc3ccccc3C(=O)O)c(OC(C)C)c2c1
inhibition at 100 µM [9]: 35%

SMILES: Cc1ccc2sc(C(N)=O)c(OC(C)C)c2c1
inhibition at 100 µM [9]: 61%

SMILES: COc1ccc2sc(C(=O)NCCCCC(=O)O)c(OC(C)C)c2c1
inhibition at 100 µM [9]: 9%

SMILES: CC(C)Oc1c(C(N)=O)sc2ccc(OCc3ccccc3)cc12
inhibition at 100 µM [9]: < 4%

SMILES: CC(C)Oc1c(C(N)=O)sc2ccc([N+](=O)[O-])cc12
inhibition at 100 µM [9]: 40%

SMILES: CCNC(=O)c1c(OC(C)C)c2cc(OC)ccc2[s+]1[O-] (centres undefined)
inhibition at 100 µM [3]: 36%

SMILES: CNC(=O)c1sc2ccc(OC)cc2c1SC(C)C
inhibition at 33 µM [10]: 61%

IC50 [4]: 15 µM
IC50 [6]: 6.6 µM
IC50 [7]: 1.4 µM
SMILES: CNC(=O)c1sc2ccc(OC)cc2c1OC(C)C
Inhibition [11]: 85%
Inhibition [12]: 83%

IC50 [13]: 3.6 µM
SMILES: CC(C)Sc1c(C(N)=O)sc2ccc(O)cc12

SMILES: CC(C)Oc1c(C(N)=O)[s+]([O-])c2ccccc12 (centres undefined)
inhibition at 100 µM [14]: < 4%

IC50 [4]: 14 µM
IC50 [6]: 5 µM
IC50 [7]: 7.9 µM
SMILES: COc1ccc2oc(C(N)=O)c(OC(C)C)c2c1

SMILES: COc1ccc2c(c1)c(OC)c(C(N)=O)[s+]2[O-] (centres undefined)
inhibition at 100 µM [14]: 40%

SMILES: COc1ccc2oc(C(=O)Nc3ccccc3)c(OC(C)C)c2c1
inhibition at 100 µM [9]: < 4%

SMILES: CCNC(=O)c1oc2ccc(OC)cc2c1OC(C)C
inhibition at 100 µM [15]: < 4%

SMILES: CC(C)Oc1c(C(N)=O)ccc2ccccc12
inhibition at 100 µM [9]: < 4%

SMILES: COc1ccc2sc(C(N)=O)c(SCCN)c2c1
inhibition at 33 µM [10]: 0%

SMILES: COc1ccc2ccc(C(=O)Nc3ccccc3)c(OC(C)C)c2c1
inhibition at 100 µM [9]: < 4%

SMILES: CC(C)Sc1c(C(N)=O)sc2ccc(OCc3ccccc3)cc12
inhibition at 33 µM [10]: 24%

SMILES: CC(C)Oc1c(C(N)=O)sc2ccccc12
inhibition at 100 µM [9]: 60%

SMILES: COc1ccc2c(c1)c(Oc1ccccc1)c(C(N)=O)[s+]2[O-] (centres undefined)
inhibition at 100 µM [16]: 15%

SMILES: COc1cccc2c(OC(C)C)c(C(N)=O)sc12
inhibition at 50 µM [5]: < 4%
inhibition at 50 µM [17]: 35%
inhibition at 50 µM [8]: 21%

IC50 [4]: 50 µM
SMILES: COc1ccc2sc(C(=O)Nc3ccc(C(=O)O)cc3)c(OC(C)C)c2c1

SMILES: COc1ccc2sc(C(N)=O)c(OCc3ccccc3)c2c1
inhibition at 100 µM [9]: 57%

IC50 [4]: 6.4 µM
IC50 [6]: 3.5 µM
IC50 [7]: 3.3 µM
SMILES: CC(C)Oc1c(C(N)=O)sc2ccc(O)cc12
inhibition at 50 µM [8]: 91%

SMILES: CC(C)Oc1c(C(N)=O)oc2ccc(Cl)cc12
inhibition at 100 µM [9]: 52%
